KCC2 mod: KCC2 (human) Cl- transport modulation; Q9H2X9; KCC2 cells, thallium flux FluoZin-2 fluorescence; AID 1456; 2.2% of 190,000 active; B-score of Tl+ flux slope (higher = more flux/activation; lower = inhibition) at 10 µM;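 active = thallium flux slope and its plate-corrected score both differing from the plate sample mean at a set confidence after two filtering rounds, in either direction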;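 note: slope of fluorescence scaled to starting intensity during 10 to 20 s after thallium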
MrgX1 antag: antagonists of human MrgX1 receptor; Q96LB2; MRGX1-HEK293 calcium flux, Fluo-4, BAM8-22 antagonism; stronger effect = lower value; B-score at 10 µM; 1.3% of 310,000 active; AID 588676;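 active = calcium-response B-score plate-corrected more than 3 library SD below zero, starting fluorescence within 5 deviations, no agonist response on first addition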;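 note: peak minus trough fluorescence over baseline after final BAM8-22 challenge near maximal dose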
MrgX1 agonist: activates human MrgX1 receptor signaling | 0.44% of 310,000 active | Q96LB2 | MrgX1-HEK293 cells, Fluo-4 calcium fluorescence, agonist mode; stronger effect = higher value | AID 588627 | B-score at 10 µM;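 active = calcium response B-score plate-corrected fluorescence ratio at least 3 library SD, with starting fluorescence B-score inside 5 SD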
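Material: MrgX1-expressing HEK293 cells; input: 15,000 cells per well; doses: test compound given as first of three sequential additions; schedule: overnight plating before 1 h dye loading; technique: Fluo-4 NW calcium-flux fluorescence, kinetic read; evaluation: baseline-normalised fluorescence change ratio, B-scored; control set: plate-wise positive and negative controls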
RGS4 act: RGS4 potentiation or activation | HEK293 M3R/inducible RGS4, carbachol calcium flux Fluo4; stronger effect = lower value | B-score at 10 µM | 0.92% of 310,000 active;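 active = B-score of the integrated calcium signal more than 4 SD below the library mean, with starting fluorescence not abnormally high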;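 note: negative B-score means reduced calcium response which marks RGS4 activation or potentiation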
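Also added: carbachol at ECmax as muscarinic agonist stimulus; Assay system: HEK293 cells with stable M3R and inducible RGS4; Timing: overnight RGS4 induction, 30 min dye load 37 °C, 20 min compound RT; Measured by: Fluo4-AM (2 µM) calcium-flux fluorescence, kinetic read.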
MrgX1 allo act: allosterically activates human MrgX1 receptor signaling | B-score at 10 µM | 0.63% of 310,000 active | Q96LB2 | MrgX1-HEK293, Fluo-4 calcium flux, FDSS; stronger effect = higher value | AID 588675;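 active = plate-corrected calcium response at least 3 library SD above typical, normal starting fluorescence, not activating the receptor alone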;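 note: compound read alongside a low EC10 to EC30 dose of BAM8-22 agonist; peak minus trough fluorescence over baseline measured at the second addition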
RGS4 block: inhibitors of human RGS4 | HEK293 M3R/RGS4 inducible, Fluo-4 calcium flux; stronger effect = higher value; triggered by carbachol at its EC20 | B-score at 10 µM | 0.45% of 310,000 active;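 active = B-score, a plate-corrected calcium signal, over three deviations above library mean, with baseline fluorescence within five deviations of library mean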;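 note: RGS4 expression induced by doxycycline in cells with stable M3 receptor; B-score is computed from the integrated fluorescence ratio over baseline after carbachol; higher B-score means a larger calcium signal and so more RGS4 inhibition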
Target sequence (P49798 whole entry, looked up): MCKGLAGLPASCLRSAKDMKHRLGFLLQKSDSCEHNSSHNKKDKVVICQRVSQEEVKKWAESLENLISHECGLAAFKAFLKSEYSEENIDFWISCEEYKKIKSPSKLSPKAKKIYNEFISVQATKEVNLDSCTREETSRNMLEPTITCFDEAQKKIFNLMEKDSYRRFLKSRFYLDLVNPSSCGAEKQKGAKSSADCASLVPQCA
* marks the source's active call; other numbers are inactive results; i = inactive; · = no result shown. A selection: hits, their analogues and other compounds. The true share with any hit is near 4.7%.

SMILES | KCC2 mod | MrgX1 antag | MrgX1 agonist | RGS4 act | MrgX1 allo act | RGS4 block
Cc1cc(C)cc(OCC(=O)NNC(=S)NC(=O)C2CC2)c1 | · | i | 32* | i | i | i
COc1cc2c(cc1OC)CN(c1nc(-c3cccnc3)nc3ccccc13)CC2 | -1.8 | i | i | -7.5* | i | i
O=C(N/N=C/c1c(O)ccc2ccccc12)c1ccc(Br)o1 | · | -5* | i | i | i | i
C#CCOCCOCCOCCNc1nc(N2CCN(C(=O)CCCCCCCCCCNC(=O)Cn3cc(C[C@@H](C)O)nn3)CC2)nc(N2CCN(C(=O)CCCCCCCCCCNC(=O)[C@@H]([C@H](C)O)n3cc(C)nn3)CC2)n1 | · | i | i | · | i | ·
Cc1ccc(S(=O)(=O)/N=C2/NC(=O)/C(=C/c3cccnc3)S2)cc1 | -0.053 | i | 31* | i | i | i
O=C(N/N=C/c1cc(Br)c(O)c(Br)c1)c1cc2c(ccc3ccccc32)o1 | · | i | i | -7.3* | i | i
CC(C)[N+](C)(CCOC(=O)C1c2ccccc2Oc2ccccc21)C(C)C | 1.4 | i | i | -8.5* | i | i
CCc1nc(SCC(=O)N2CCOCC2)c2c(=O)n(C)c(=O)n(C)c2n1 | -0.016 | i | i | i | i | i
CCN1c2ccccc2NC2C1C(C(C)=O)C(=O)N2c1ccc(Cl)cc1 (centres undefined) | · | -5.1* | i | i | i | i
O=C(c1ccc([N+](=O)[O-])cc1)N1CCN(c2ncc(Br)cn2)CC1 | · | i | i | i | i | i
COc1ccccc1C(=O)NCC(=O)NNC(=O)C1COc2ccccc2O1 (centres undefined) | · | i | i | i | i | i
Cc1nn(C)cc1C(C(=O)NC1CCCCC1)N(C(=O)Cc1cccs1)c1ccc(C(C)C)cc1 (centres undefined) | · | i | 27* | i | i | i
CC(Oc1ccc(Br)cc1)c1nc2c3ccccc3nc(=S)n2[nH]1 (centres undefined) | 26* | i | i | i | i | i
CCC(=O)c1ccccc1OCCCN1CCC(Cc2ccccc2)CC1 | · | -5.6* | i | i | i | i
COC(=O)c1cc(=O)n(Cc2cccs2)c(=Nc2ccc(F)cc2)s1 | -0.021 | i | i | i | i | i
Cc1cccc2c3c([nH]c12)CCN(C)C3 | · | i | i | i | i | i
O=C(Nc1ccc(Br)c2ccccc12)c1ccc2ccccc2c1O | -4.9 | i | i | -7.5* | i | i
O=C(NCC1CCCO1)c1cc2c([nH]c3ccccc32)c(-c2cccc(Cl)c2)n1 (centres undefined) | · | i | i | -9.2* | i | i
CCC(C)(C)n1nnnc1CN1CCN(C(c2ccccc2)c2ccccc2)CC1 | -2.5 | i | i | -7.5* | i | i
O=C1NC(=S)S/C1=C/c1ccc(OC(=O)c2ccco2)cc1 | · | i | i | i | i | i
CC(=O)N1CCc2cc(S(=O)(=O)NC(Cc3ccccc3)C(=O)O)ccc21 (centres undefined) | · | i | i | i | i | i
OCC1(Cc2ccccc2)CCCN(Cc2ccc(-c3ccco3)cc2)C1 (centres undefined) | 0.69 | i | i | i | i | i
C[C@H](NC(=O)c1nc[nH]c1C(=O)NCCCCCNC(=O)OC(C)(C)C)C(=O)OCc1ccccc1 | -4.4* | i | i | -7.8* | 7.8* | i
CC(C)(C)c1nc2ccc(NS(=O)(=O)c3ccc(F)c(F)c3F)cc2[nH]1 | · | i | i | i | i | i
Cc1nc(S/C(=C/c2ccc(-c3ccc(Cl)cc3)o2)C(=O)O)n[nH]1 | -0.06 | i | i | i | i | i
COc1ccc(NC(=O)CN(C)C(=O)c2ccc3c(c2)OCCO3)cc1 | · | i | i | i | i | i
Cc1ccnc(NC(=O)c2ccc(S(=O)(=O)c3ccccc3)cc2)c1 | -0.12 | i | i | i | i | i
O=C(CCN1CCc2ccccc2C1)Nc1ccc2c(c1)OCO2 | 0.41 | i | i | i | i | i

High-throughput results deposited in PubChem by several laboratories.
